Screening results: PubChem BioAssay, several laboratories
L major viab – Leishmania major promastigote growth inhibition, primary screen; AID 1063, 2008; inhibition, % at 10 µM; 9% of 200,000 active; Leishmania major promastigotes, resazurin fluorescence viability;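 note: promastigotes grown with compound for 44 hours at 28 °C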
WT yeast gro inh – growth inhibition of WT strain, primary screen, mitochondrial fusion inhibitor project, WT and mutant strains, chemical genetic; mitochondrial fusion phenotypic screen; inhibition, % at 10 µM; 2.1% of 190,000 active; in the data active = inhibition above about 58%; tested in S. cerevisiae
Diaph inh CS – diaphorase inhibitors and chemical oxidizers, primary screen, counter-screen for diaphorase-coupled primary assays, biochemical, uHTS, resorufin fluorescence; diaphorase resazurin-to-resorufin fluorescence, NADH, 16 min; bacterial (C. kluyveri) enzyme, not human; inhibition, % at 20 µM; 0.69% of 190,000 active; AID 1217, 2008;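 active = primary screen inhibition at 20 µM above a set limit, cut at about 50% in these data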
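System: Diaphorase enzyme from Clostridium kluyveri | Amount: Enzyme working solution with 0.14 U/mL diaphorase | Benchmarks: No-NADH positive control and DMSO neutral control | Signal: Fluorescence of resorufin formed from resazurin, Ex 544/Em 590 nm | Schedule: 16-min room-temperature incubation before reading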
Diaphorase act – compounds boosting diaphorase resazurin reduction – biochemical, uHTS, resorufin fluorescence, counter-screen for diaphorase-coupled primary assays, primary screen; Diaphorase/resazurin coupled assay, 16 min; stronger effect = higher value; 1 = vehicle wells, 0 = NADH-free wells; activation factor at 20 µM; 0.005% of 190,000 active; AID 1229, 2008;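 active = diaphorase activity raised at least twofold by the compound at 20 µM; inactive = activation factor below 2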
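Assay system: bacterial diaphorase enzyme (C. kluyveri) / Input: enzyme 0.07 U/mL final / Medium: 50 mM HEPES pH 7.4 with 4.542 mM MgCl2, 0.005% Tween 20 / Doses: single compound dose of 20 µM, 1% DMSO final / Incubation: 16 min enzyme reaction, ambient temperature / Signal: fluorescence, excitation 544 nm and emission 590 nm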
G6PDH CS – L. mesenteroides G6PDH inhibitors, counter-screen for G6PDH-coupled screening assays, biochemical, Leuconostoc mesenteroides enzyme; glucose-6-phosphate dehydrogenase [Leuconostoc mesenteroides]; Purified L. mesenteroides G6PDH, diaphorase/resazurin coupled fluorescence, 45 min; inhibition, % at 5 µM; 0.12% of 200,000 active
Each line names hits and unclear results; the compound was inactive in the other large screens. An excerpt weighted towards active compounds, which were near 11% of everything screened. Cut-off read from the data, not from the text of the source, unless noted: active = inhibition above about 50%; inactive = the rest.

COc1cc(OC)cc(C(=O)n2cnnc2N)c1	none
CCc1cc(/C(Cc2ccccn2)=N\Nc2ccccc2)c(O)cc1O	L major viab 59
COc1ccc(C(=O)C2CCCN(Cc3ccc4nonc4c3)C2)cc1F (configuration not stated)	L major viab 91
Cc1ccc(NC(=O)c2c(Cl)n(C)c3ccccc23)cc1	none
COc1ccc(NC(=S)NCCc2c(C)[nH]c3ccc(OC)cc23)cc1	L major viab 61.8
O=C(c1cccs1)[C@@H]1[C@@H]2C(=O)N(Cc3ccc4c(c3)OCO4)C(=O)[C@@H]2C2c3ccccc3C=CN21 (some centres not stated)	L major viab 88
Cc1cccc2sc(NC(=O)c3ccc(NS(=O)(=O)c4cccs4)cc3)nc12	WT yeast gro inh 67.2
c1ccc(CSc2ncnc3c2cnn3Cc2ccccc2)cc1	WT yeast gro inh 67
COCCCNC(=O)c1cc(C(=O)c2c(-c3c(Cl)cccc3Cl)noc2C)c[nH]1	none
O=C(NCc1ccccc1)c1n[nH]nc1-c1ccccc1O	none
CCCS(=O)(=O)N1CCN(C2CCC(C)CC2)CC1 (configuration not stated)	none
O=C(NNS(=O)(=O)c1ccccc1[N+](=O)[O-])c1ccccc1[N+](=O)[O-]	none
COc1ccc(C(=O)N(NC(=O)Oc2ccccc2)C(C)(C)C)cc1	none
O=c1cc(O)c2sc(Nc3ccc(F)c(Cl)c3)nc2[nH]1	none
C=CCN(CC=C)CCOc1ccccc1	L major viab 54.2
COC(=O)C1=C(C)N(Cc2ccco2)C(=O)/C1=C\c1ccc([N+](=O)[O-])cc1	L major viab 98.8
CCOc1ccccc1-n1c(CN2CCN(C(=O)c3ccco3)CC2)nc2ccccc2c1=O	WT yeast gro inh 70
O=C(NCc1nc2ccccc2[nH]1)C1=C[C@H](c2ccccc2)C[C@H](OCc2ccc(CO)cc2)O1	none
CCOC(=O)c1cnc2ccccc2c1NCCO	none
Cc1c2cc(O)c(=O)cc-2oc2cc(O)c(O)cc12	Diaph inh CS 80
C/C(=N\Nc1ccc(C(F)(F)F)cn1)c1ccc(S(=O)(=O)NCc2ccco2)cc1	L major viab 75
CCOC(=O)N1CCN(C(=O)c2ccc(C)c(S(=O)(=O)Nc3cccc(C)c3C)c2)CC1	L major viab 98
CC(C)CCN1CCN(Cc2ccsc2)CC1CCO (configuration not stated)	none
c1ccc(CN2CCCC3(CCCN(Cc4nc(COc5ccccc5)no4)C3)C2)cc1 (configuration not stated)	none
COc1cccc(NC(=O)Nc2ccc3nsnc3c2)c1	L major viab 98.5
CC(=O)Nc1ccc(-c2csc(Nc3cc(C)ccn3)n2)cc1	L major viab 60
CCn1ncc(C2=NOC(C(=O)Nc3cccc(O)c3)C2)c1C (configuration not stated)	none
O=C(/C=C/c1cccc(Cl)c1)Nn1c(-c2cccs2)nc2ccccc2c1=O	none
OCCOCCN1CCN(C2=Nc3ccccc3Sc3ccccc32)CC1	none (no result: L major viab)
CCOC(=O)/C=C1\SCC(=O)N1CC(=O)NC(c1ccccc1)c1ccccc1	L major viab 77
CCCCn1nc(C(=O)Nc2nc3c(s2)CCCC3)c2ccccc2c1=O	none
CCOc1ccc(S(=O)(=O)NNC(=S)Nc2ccc(Br)cc2)cc1	L major viab 62
CSc1cccc(NC(=S)N2CCCN(Cc3cccc(Cl)c3)C2)c1	L major viab 90
CC(OCC(O)CN(C)CCOc1ccccc1)c1ccc(Cl)cc1 (configuration not stated)	L major viab 99
Cc1ccc(C(=O)Nc2ccccc2Oc2ccccc2)cc1[N+](=O)[O-]	WT yeast gro inh 61
Oc1ccc(Cl)cc1-c1cc(-c2ccccc2Cl)[nH]n1	none
COc1cccc(OC)c1C(=O)N1CCN(Cc2ccccc2C)CC1	none
O=C(N/N=C/c1cc([N+](=O)[O-])ccc1O)c1cc(-c2ccccc2)nc2ccccc12	L major viab 98.4
CC(C1CC1)N(Cc1ccccc1)C(=S)Nc1cccc(C(F)(F)F)c1 (configuration not stated)	L major viab 87.5, WT yeast gro inh 76.0
